# DDE Tn6 FP inh = inhibitors of Tn6 peptide binding to human fibrin DD(E); hit rate 0.21% among 370,000; P02675; Fibrin DD(E) TRITC-Tn6 fluorescence polarization displacement; inhibition, % at 8.3 µM;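 active = inhibition above a per-campaign cutoff: mean of compounds within control limits plus 3 SD, cut at about 15% in these data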;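 note: 0% = median of all compound wells on the plate and 100% = blocking peptide control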
# TDP2 absorb = blocks human TDP2 phosphodiesterase activity | AID 720702 | hit rate 0.34% among 370,000 | inhibition, % at 12.8 µM | recombinant TDP2, T5PNP hydrolysis, p-nitrophenol absorbance 415 nm;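 active = inhibition above the mean of all tested compounds plus 3 SD, set per campaign, cut at about 25% in these data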;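 note: 0% = DMSO with enzyme and 100% = buffer with substrate but no TDP2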
# Target sequence (O95551 whole entry, looked up): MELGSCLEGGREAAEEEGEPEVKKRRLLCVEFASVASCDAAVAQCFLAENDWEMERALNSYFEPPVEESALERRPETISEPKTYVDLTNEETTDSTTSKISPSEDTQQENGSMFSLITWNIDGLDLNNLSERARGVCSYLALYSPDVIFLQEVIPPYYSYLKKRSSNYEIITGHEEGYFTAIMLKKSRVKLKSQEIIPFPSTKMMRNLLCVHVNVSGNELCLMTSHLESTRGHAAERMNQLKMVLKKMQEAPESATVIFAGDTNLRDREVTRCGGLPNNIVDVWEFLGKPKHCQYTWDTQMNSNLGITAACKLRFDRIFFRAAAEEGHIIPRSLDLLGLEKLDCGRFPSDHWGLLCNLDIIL
#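 Test system: Human TDP2 enzyme | Reagent: 5 mM T5PNP | Compound dosing: 12.8 µM single point, 1% DMSO | Incubation: Enzyme reaction with compound for 2 h at 37 °C | Technique: p-Nitrophenol epi absorbance | Read-out: % inhibition relative to enzyme-containing and enzyme-free wells | Benchmarks: High control without enzyme, low control DMSO plus TDP2 | Replicates: Singlicate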
# LEDGF integ inh = blocks HIV-1 LEDGF/p75-dependent DNA integration; inhibition, % at 3.7 µM; AID 743269; TR-FRET IN-LEDGF/p75 DNA integration, Eu/Cy5; hit rate 0.64% among 370,000;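 active = inhibition above the screen-wide mean plus 3 SD, cut at about 13% in these data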;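 note: signal is the Cy5 over europium emission ratio at 671 and 618 nm; 0% = plate median of compound wells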
# MBD2 DNA inh = inhibitors of human MBD2 binding to methylated oligonucleotide. Q9UBB5. TR-FRET. inhibition, % at 4.4 µM. hit rate 0.31% among 370,000; in the data active = inhibition above about 13%
# Target sequence (Q9UBB5 whole entry, looked up): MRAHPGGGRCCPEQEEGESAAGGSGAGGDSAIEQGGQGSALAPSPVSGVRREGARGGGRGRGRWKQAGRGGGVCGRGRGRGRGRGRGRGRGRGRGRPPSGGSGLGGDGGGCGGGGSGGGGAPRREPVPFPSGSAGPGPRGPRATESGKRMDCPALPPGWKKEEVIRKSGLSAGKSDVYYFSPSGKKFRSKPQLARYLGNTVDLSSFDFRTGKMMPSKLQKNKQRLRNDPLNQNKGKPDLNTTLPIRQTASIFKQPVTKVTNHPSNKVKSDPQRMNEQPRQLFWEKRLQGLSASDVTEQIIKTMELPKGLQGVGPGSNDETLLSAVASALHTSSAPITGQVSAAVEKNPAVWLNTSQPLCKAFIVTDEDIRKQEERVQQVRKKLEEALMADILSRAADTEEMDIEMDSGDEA
# UHRF1 MBD2 ctr = blocks human UHRF1 binding to methylated DNA; UHRF1 binding to methylated oligo, TR-FRET; inhibition, % at 4.4 µM; hit rate 0.75% among 370,000; AID 687016; in the data active = inhibition above about 21%;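 note: UHRF1 SRA domain binding a hemimethylated CpG hairpin DNA probe; 0% = median of test compound wells and 100% = reference inhibitor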
# Tn7 DDE FP = inhibitors of Tn7 peptide binding to human fibrin DD(E); inhibition, % at 8.3 µM; P02675; FP displacement of FITC-Tn7 peptide from fibrin DD(E); 0% = median of compound wells per plate; hit rate 0.13% among 370,000; AID 720508;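 active = inhibition above the mean of compounds falling within the control limits plus 3 SD of them, cut at about 14% in these data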;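 note: 0% = plate median of compound wells and 100% = 10 µM Aha-Tn7 peptide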
#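 Assay system: Fibrin-DD(E) protein isolated from polymerized human fibrin clots; read-out basis: percent inhibition; medium: Tris/NaCl/CaCl2 buffer, pH 7.8; signal: FP measurement; incubation: 10 min plus 3 h, room temperature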
# TDP2 confirm = confirmation of human TDP2 inhibitors; shares compounds with TDP2 absorb; recombinant human TDP2, absorbance read-out; inhibition, % at 12.8 µM; hit rate 22% among 1,100; AID 743263; in the data active = inhibition above about 25%;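 note: 0% = vehicle with enzyme and 100% = no enzyme buffer only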
# IN multimer up = activates HIV-1 integrase multimerization in LEDGF counter-screen | shares compounds with LEDGF integ inh | hit rate 17% among 2,000 | activation, % at 7.7 µM | TR-FRET HIV-1 integrase multimerization, biochemical; in the data active = activation above about 8.9%
# TRFRET interf = counter-screen for LEDGF/p75 integration inhibitors: TR-FRET optical interference | 2,000 tested, under 10 active | AID 1053135 | inhibition, % at 7.7 µM | shares compounds with LEDGF integ inh | TR-FRET optical interference counterscreen, HIV-1 IN multimerization;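 active = inhibition above the mean over all tested compounds plus 3 SD, which no compound reached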;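 note: 0% = integrase with antibodies and DMSO and 100% = antibodies without integrase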
# LEDGF integ conf = LEDGF/p75-dependent HIV-1 integration inhibition, confirmation; TR-FRET LEDGF/p75-dependent HIV-1 integration, biochemical; hit rate 36% among 2,000; shares compounds with LEDGF integ inh; AID 1053136; inhibition, % at 3.7 µM; in the data active = inhibition above about 14%
# * hit, by the source's call; x = not tested or not shown. Hits are enriched below; roughly 1.9% of the tested compounds scored in any of these assays.
SMILES,DDE Tn6 FP inh,TDP2 absorb,LEDGF integ inh,MBD2 DNA inh,UHRF1 MBD2 ctr,Tn7 DDE FP,TDP2 confirm,IN multimer up,TRFRET interf,LEDGF integ conf
COC(=O)[C@]12C[C@H](CC(=O)NCc3ccccc3)C(=O)N(CCC3=CCCCC3)C1=C[C@H](C1CCCC1)O[C@@H]2C,5.7,-9.9,3.3,0.5,0.7,-8.6,x,x,x,x
CCC(COC)Oc1cc(NCc2ccccc2)c2ncn(C(C)C)c2c1 (centres undefined),2.5,60.9*,26.5*,-12.8,3.6,-1.7,34.5*,0.2,-0.8,29.6*
COc1ccccc1N(/N=C1\Sc2ccccc2C1=O)C(C)=O,3.6,27.8*,16.6*,-7.2,-8.3,-7.3,44.8*,0.3,-1.2,23.3*
NC(=Nc1ccc(N)cc1)C(N)=Nc1ccc(N)cc1,-5.2,50.8*,39.3*,-5.0,-3.6,4.6,-9.2,1.2,-4.0,-5.5
CC(C)(C)c1ccc(C(=O)N/C(=C\c2ccco2)C(=O)O)cc1,-2.0,3.0,11.2,-1.6,0.8,-3.1,x,x,x,x
O=C(Nc1cccc(NC(=O)c2ccc([N+](=O)[O-])o2)c1)c1ccco1,-12.9,7.2,-2.5,0.5,-1.5,-4.5,x,x,x,x
CCC(CO)Oc1cc(NC(=O)c2ccc(N)cc2)c2ncn(C(C)C)c2c1 (centres undefined),3.7,36.9*,13.9*,5.9,18.1,4.4,34.3*,0.6,-3.1,24.8*
O=C(O)CSc1cc(NS(=O)(=O)c2cccc([N+](=O)[O-])c2)c2ccccc2c1O,-1.6,62.9*,16.0*,-9.2,2.4,2.9,70.1*,4.2,-15.1,63.0*
CN(C)c1ccc(C(=O)c2ccccc2)cc1,2.4,0.2,1.7,-3.2,-0.7,-5.2,x,x,x,x
Cc1no[n+]([O-])c1COc1cccc(/C=N/Nc2nncn2N)c1,2.0,60.5*,58.2*,-2.6,11.2,-2.0,10.0,1.4,-5.1,-2.6
Fc1ccc(Nc2cncc(-c3ccsc3)c2)cc1Cl,8.6,80.7*,38.3*,5.0,12.3,5.0,51.7*,-0.1,0.1,15.8*
CC(=O)N(c1ccccc1C)C1CCCC1,2.4,0.2,-2.0,3.7,2.0,-0.7,x,x,x,x
COc1ccc(C(C[N+](=O)[O-])c2c(C)[nH]n(-c3ccccc3)c2=O)cc1 (centres undefined),-2.1,75.0*,25.4*,12.7,15.9,2.4,68.8*,5.2,-18.6,21.8*
Cc1cc(O)c2c(c1)C(=O)c1cccc(O)c1C2=O,9.0,11.4,-2.8,1.3,1.7,8.7,x,x,x,x
COC1=CC(=O)c2nc(Cl)ccc2C1=O,-11.8,84.8*,31.8*,-2.5,11.4,-7.7,78.2*,2.3,-8.2,57.5*
Cc1ccc(N(CC(=O)NC2CCCCC2)S(=O)(=O)c2c(C)noc2C)cc1,2.9,29.1*,21.1*,1.6,3.6,5.3,-2.8,1.4,-5.0,-4.7
O=C(NC1=C(NC2CCS(=O)(=O)C2)C(=O)c2ccccc2C1=O)c1ccccc1 (centres undefined),4.2,27.9*,24.8*,-6.0,10.1,-0.8,36.5*,1.2,-4.3,41.5*
COc1cc(C=c2c3ccccc3n3c2cc(-c2ccccc2)[n+]3C)cc(OC)c1OC,17.2*,39.4*,29.0*,-2.1,7.0,3.2,43.5*,2.9,-10.4,48.2*
C=CCN1C(=O)c2n[nH]c(COC)c2C1c1ccc(Br)cc1 (centres undefined),-6.0,0.2,1.8,-2.8,-0.6,-4.5,x,x,x,x
CC(C)(C)c1ccc(-c2nnc(SCc3cccc4ccccc34)n2Cc2ccco2)cc1,-5.9,-13.6,1.9,2.1,-0.1,-7.4,x,x,x,x
COc1cc(CCNC2=CC(=O)c3ncccc3C2=O)ccc1O,-2.5,28.9*,28.8*,-21.9,-13.6,-2.7,34.9*,4.6,-16.3,60.0*
COC(=O)c1ccc(Cn2ccc3ccc(-c4ccc5ccn(Cc6ccc(C(=O)OC)cc6)c5c4)cc32)cc1,2.5,10.8,0.9,-6.7,-3.3,5.2,x,x,x,x
O=S(=O)(Nc1cc(Sc2cccc3cccnc23)c(O)c2ccccc12)c1ccccc1,10.5,32.5*,17.1*,-23.5,-31.3,5.4,6.7,0.1,-0.7,-11.0
CCCCCn1ccc(=N)cc1,4.0,-0.1,-1.0,4.3,2.9,6.0,x,x,x,x
O=C(NC1CCCC1)C1CSCCS(=O)(=O)N1Cc1ccc(F)cc1 (centres undefined),1.6,2.7,0.2,-0.1,0.0,-2.4,x,x,x,x
SMILES,DDE Tn6 FP inh,TDP2 absorb,LEDGF integ inh,MBD2 DNA inh,UHRF1 MBD2 ctr,Tn7 DDE FP,TDP2 confirm,IN multimer up,TRFRET interf,LEDGF integ conf
Nc1ccc(N2CCCCC2)c2nonc12,6.8,82.0*,56.2*,12.7,12.2,3.5,88.6*,1.4,-5.0,66.9*
CCOc1ccc(S(=O)(=O)Nc2cc(SCC(=O)O)c(O)c3ccccc23)cc1,0.2,65.9*,24.6*,-3.8,-6.5,3.3,55.5*,2.0,-7.5,43.1*
Cc1ccc(S(=O)(=O)/N=C2\C=C(Nc3cccc(C(=O)O)c3)C(=O)c3ccccc32)cc1,1.2,84.8*,51.6*,-2.8,6.6,1.6,77.0*,0.1,-0.2,63.8*
COC(=O)CCN(Cc1ccccc1)S(=O)(=O)c1ccccc1Br,0.5,-12.3,-6.8,-6.1,2.4,5.0,x,x,x,x
Nc1ccc(N(CCO)CCO)cc1,6.7,46.1*,23.6*,-9.3,6.6,-3.1,23.9,12.3*,-62.0,27.6*
C[C@@H]1NS(=O)(=O)c2c(F)cccc2O[C@@H]1c1ccccc1,2.3,17.2,-1.2,2.2,1.1,6.3,x,x,x,x
COc1cc(OC)cc(C(=O)Nc2nc3ccccc3[nH]2)c1,-2.0,0.1,1.6,3.0,-3.5,3.8,x,x,x,x
CC(C)(C)NC(=O)NC(=O)COC(=O)c1c(F)cccc1Cl,-1.1,4.3,-2.7,3.6,-1.1,2.4,x,x,x,x
CCN(C(=O)COC(=O)c1ccc(Sc2ncn[nH]2)c([N+](=O)[O-])c1)c1ccccc1,2.0,1.1,-0.4,1.4,0.1,6.3,x,x,x,x
O=C1c2c(O)cccc2C(C2OC(CO)[C@@H](O)[C@H](O)[C@H]2O)c2cc(CO)cc(O)c21 (some centres undefined),-0.7,0.4,2.4,-0.1,-6.7,-0.6,x,x,x,x

# Assay outcomes as filed in PubChem BioAssay.
